Measured values reported in ChEMBL document CHEMBL1759858, “The novel anti-tumor agents of 4-triazol-1,8-naphthalimides: synthesis, cytotoxicity, DNA intercalation and photocleavage” (Eur J Med Chem, 2011).
pIC50: −log10 of the molar value. Active and inactive are the calls of the source. No cut-off for these calls is given here.

Key:
SMMC-7721 [1] = experiment: Cytotoxicity against human SMMC7721 cells after 48 hrs by MTT assay; type: functional, cell-based; conditions: SMMC-7721, 48 h
Outline: (§1)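 MCF-7 and 7721 cells were plated at 1 × 10⁵ cells/ml and exposed for 48 h to a concentration range of compound added from DMSO (final DMSO/medium below 0.001). MTT (5 mg/mL stock in PBS) was added for 3 h, and formazan was dissolved in SDS 200 g/L/50% formamide lysis buffer (pH 4.7). Absorbance was read at 570 nm, with ≥3 experiments. IC50 was taken from mean % absorbance plotted against concentration.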

Nucleic Acid [2] = experiment: Induction of DNA cleavage measured using 2 hrs UV-irradiated Escherichia coli super coiled pBR322 DNA assessed as formation of relaxed open circular form 2 DNA at 100 uM by agarose gel electrophoresis; type: nucleic-acid assay
Outline: (§2)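 Supercoiled pBR322 plasmid (0.05 mM bp) in Tris-HCl (pH 7.5) was incubated with compound at 37 °C and irradiated with 365 nm UV for 2 h. Controls were DNA alone, with and without irradiation. Cleavage forms were resolved on 1% agarose gel electrophoresis.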

Calf thymus DNA [3] = experiment: Binding affinity to calf thymus DNA at compound to DNA ratio of <= 0.20 by circular dichroism; type: nucleic-acid assay; conditions: Bos taurus
Outline: (§3)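 CD spectra were recorded on calf thymus DNA at a fixed concentration in Tris-HCl buffer (pH 7.0). Compound was titrated at R (compound/DNA) ratios of 0.02, 0.04, 0.10, 0.16, 0.20, 0.30, 0.40, 0.60, 0.80, 1.00, 1.2 and 1.40, and compared with free DNA.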

MCF7 [4] = experiment: Cytotoxicity against human MCF7 cells after 48 hrs by MTT assay; type: functional, cell-based; conditions: MCF7, 48 h; outline: as §1
HeLa [5] = experiment: Cytotoxicity against human HeLa cells after 48 hrs by MTT assay; type: functional, cell-based
Calf thymus DNA [6] = experiment: Binding affinity to calf thymus DNA at compound to DNA ratio of >0.20 to < 0.80 by circular dichroism; type: nucleic-acid assay; conditions: Bos taurus; outline: as §3
Calf thymus DNA [7] = experiment: Binding affinity to calf thymus DNA at compound to DNA ratio of > 0.80 by circular dichroism; type: nucleic-acid assay; conditions: Bos taurus; outline: as §3
Nucleic Acid [8] = experiment: Induction of DNA cleavage measured using 2 hrs UV-irradiated Escherichia coli super coiled pBR322 DNA assessed as formation of linear form 3 DNA at 100 uM by agarose gel electrophoresis; type: nucleic-acid assay; outline: as §2
Calf thymus DNA [9] = experiment: Binding affinity to calf thymus DNA assessed as DNA damage at increasing compound to DNA ratio by viscosity measurement; type: nucleic-acid assay; conditions: Bos taurus
Outline: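 Calf thymus DNA was dissolved in 30 mM Tris-HCl (pH 7.5), held overnight at 4 °C, sonicated for 10 min and filtered to remove insoluble material. Viscosity was then measured as the compound-to-DNA ratio was increased.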

HeLa [10] = experiment: Ratio of IC50 for amonafide to compound for human HeLa cells; type: functional
Calf thymus DNA [11] = experiment: Binding affinity to calf thymus DNA assessed as induction of hypochromatic effect by spectrophotometry; type: nucleic-acid assay; conditions: Bos taurus
Outline: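 UV-vis absorption spectra of a fixed compound concentration were recorded during stepwise addition of calf thymus DNA in 30 mM Tris-HCl (pH 7.5). Hypochromicity and bathochromic shift were monitored, and the binding constant was calculated from an equation applied to the absorbance data.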

SMMC-7721 [12] = experiment: Ratio of IC50 for amonafide to compound for human SMMC7721 cells; type: functional
Outline: (§4)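 The ratio compares IC50s from the 48 h MTT assay on MCF-7 or 7721 cells (1 × 10⁵ cells/ml, readout at 570 nm, ≥3 experiments). Amonafide was run as the control under the same conditions, and the ratio is its IC50 divided by the compound's.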

MCF7 [13] = experiment: Ratio of IC50 for amonafide to compound for human MCF7 cells; type: functional; outline: as §4

Row | SMILES | Activity (Nucleic Acid [2]) | Activity (Calf thymus DNA [3]) | Activity (Calf thymus DNA [6]) | Activity (Calf thymus DNA [7]) | Activity (Nucleic Acid [8]) | Kb (Calf thymus DNA [11]) | pIC50 (SMMC-7721 [1]) | pIC50 (MCF7 [4]) | pIC50 (HeLa [5]) | Activity (Calf thymus DNA [9]) | Ratio IC50 (HeLa [10]) | Ratio IC50 (SMMC-7721 [12]) | Ratio IC50 (MCF7 [13])
1 | CN(C)CCN1C(=O)c2cccc3cc(N)cc(c23)C1=O [AMONAFIDE] | – | – | – | – | – | – | 5.37 | 5.77 | 5.76 | – | – | – | –
2 | CCCCN1C(=O)c2cccc3c(-n4cc(-c5ccccc5)nn4)ccc(c23)C1=O | Active | – | – | – | – | – | 4.48 | 4.71 | 4.71 | – | – | – | –
3 | CN(C)CCN1C(=O)c2cccc3c(-n4cc(-c5ccccc5)nn4)ccc(c23)C1=O | Active | – | – | – | Active | 2.95 ×10⁵ /M | 6.33 | 6.49 | 5.99 | Active | 1.7 | 9.2 | 5.2
4 | O=C1c2cccc3c(-n4cc(-c5ccccc5)nn4)ccc(c23)C(=O)N1CCO | Active | – | – | – | – | – | < 4.00 | < 4.00 | < 4.00 | inactive | – | – | –

Now from value to compound, other results behind:

Row | Activity (Nucleic Acid [2]) | Activity (Calf thymus DNA [3]) | Activity (Calf thymus DNA [6]) | Activity (Calf thymus DNA [7]) | Activity (Nucleic Acid [8]) | Kb (Calf thymus DNA [11]) | SMILES | pIC50 (SMMC-7721 [1]) | pIC50 (MCF7 [4]) | pIC50 (HeLa [5]) | Activity (Calf thymus DNA [9]) | Ratio IC50 (HeLa [10]) | Ratio IC50 (SMMC-7721 [12]) | Ratio IC50 (MCF7 [13])
5 | Active | Active | Active | inactive | Active | – | CCN(CC)CCN1C(=O)c2cccc3c(-n4cc(-c5ccccc5)nn4)ccc(c23)C1=O | 5.72 | 5.96 | 4.57 | – | – | – | –
6 | Active | – | – | – | – | – | O=C1c2cccc3c(-n4cc(-c5ccccc5)nn4)ccc(c23)C(=O)N1CCN1CCNCC1 | 5.81 | 6.08 | 4.01 | – | – | – | –
